Data from article PMC3983340 (Journal of Medicinal Chemistry, 2014).

Legend:
[1] = target: T1, C. glabrata DHFR (CgDHFR) (Candida glabrata, UniProt Q6FPH0); assay: DHFR enzyme inhibition; format: biochemical
T1 sequence (Q6FPH0 1-217): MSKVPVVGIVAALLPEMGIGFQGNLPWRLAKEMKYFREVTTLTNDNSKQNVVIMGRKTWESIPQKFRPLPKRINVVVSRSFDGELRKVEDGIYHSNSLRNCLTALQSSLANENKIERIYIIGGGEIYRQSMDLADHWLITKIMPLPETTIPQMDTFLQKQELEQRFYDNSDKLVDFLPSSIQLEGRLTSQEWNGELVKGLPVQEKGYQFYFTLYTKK

[2] = test system: C. albicans (strain SC5314); assay: Antifungal activity; format: cell-based
Procedure, shortened: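 SC5314 from −80 °C glycerol stock streaked on YM agar (37 °C, 48 h); colonies cultured in glucose–salt–biotin medium, pH 7.1, at 25 °C for 18 h (also printed as 30 °C, 24–36 h). Diluted to 1 × 10^5–1 × 10^6 cells/mL in GSB over test compound in DMSO (1 μL per 100 μL). Alamar Blue added after 24 h; MIC from absorbance-maximum shift 570→600 nm. Amphotericin B, itraconazole controls.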

IC50 [1] [nM] | MIC C. albicans in the presence of 0.01% Triton X-100 [2] | SMILES
89 | – | CCc1nc(N)nc(N)c1C#CC(C)c1cc(OC)cc(-c2ccncc2)c1 (stereo not drawn) [Compound 1]
– | do inhibit the growth of C. albicans | COc1ccc(-c2ccccc2)cc1C(C)C#Cc1c(C)nc(N)nc1N (stereo not drawn) [Compound 2]
– | not significantly changed | CCc1nc(N)nc(N)c1C#CC(C)c1ccc(-c2ccc(C)cc2)nc1 (stereo not drawn) [Compound 47, 6-Ethyl-5-[3-(6-p-tolyl-pyridin-3-yl)-but-1-ynyl]-pyrimidine-2,4-diamine]
